Reference: ChEMBL document CHEMBL2417474, “Synthesis, antiproliferative and anti-inflammatory activities of some novel 6-aryl-2-(p-(methanesulfonyl)phenyl)-4,5-dihydropyridazi-3(2H)-ones” (Eur J Med Chem, 2013)

What was measured:
[1] = tested on: RXF 393; test: Growth inhibition of human RXF393 cells after 48 hrs by sulforhodamine B assay; type: functional; conditions: RXF 393, 48 h
Method in brief: (§1)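 NCI 60-cell-line panel. Cells were grown in medium with 5% fetal calf serum and 2 mM L-glutamine, then preincubated 24 h in plates. Compounds were added from DMSO at five 10-fold concentrations from 100 to 0.01 µM and left on cells continuously for 48 h. Cell growth was read by sulforhodamine B protein stain. GI50 is the concentration that halves net protein increase relative to control cells.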

[2] = tested on: NCI-H460; test: Growth inhibition of human NCI-H460 cells after 48 hrs by sulforhodamine B assay; type: functional; conditions: NCI-H460, 48 h; method in brief: as §1
[3] = tested on: HL-60(TB); test: Growth inhibition of human HL-60(TB) cells assessed as cell growth at 10 uM after 48 hrs by sulforhodamine B assay; type: functional; conditions: HL-60, 48 h, read-out: Activity
[4] = tested on: IGROV-1; test: Growth inhibition of human IGROV1 cells assessed as cell growth at 10 uM after 48 hrs by sulforhodamine B assay; type: functional; conditions: IGROV-1, 48 h, read-out: Activity
[5] = tested on: CCRF-CEM; test: Growth inhibition of human CCRF-CEM cells after 48 hrs by sulforhodamine B assay; type: functional, cell-based
Method in brief: (§2)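 NCI 60-cell-line panel grown in RPMI-type medium with 5% fetal calf serum and 2 mM L-glutamine. Cells preincubated 24 h, then exposed continuously for 48 h to compound in DMSO at 10^-4 to 10^-8 M (five 10-fold levels). Growth read by SRB protein stain. GI50 is the concentration giving a 50% reduction in net protein increase relative to control cells.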

[6] = tested on: SF-539; test: Growth inhibition of human SF539 cells after 48 hrs by sulforhodamine B assay; type: functional; conditions: SF-539, 48 h; method in brief: as §1
[7] = tested on: SK-MEL-5; test: Growth inhibition of human SK-MEL-5 cells after 48 hrs by sulforhodamine B assay; type: functional; conditions: SK-MEL-5, 48 h; method in brief: as §1
[8] = tested on: ACHN; test: Growth inhibition of human ACHN cells after 48 hrs by sulforhodamine B assay; type: functional; method in brief: as §2
[9] = tested on: SK-OV-3; test: Growth inhibition of human SKOV3 cells assessed as cell growth at 10 uM after 48 hrs by sulforhodamine B assay; type: functional; conditions: SK-OV-3, 48 h, read-out: Activity
[10] = tested on: K562; test: Growth inhibition of human K562 cells after 48 hrs by sulforhodamine B assay; type: functional; conditions: K562, 48 h; method in brief: as §2
[11] = tested on: HOP-92; test: Growth inhibition of human HOP92 cells after 48 hrs by sulforhodamine B assay; type: functional; conditions: HOP-92, 48 h; method in brief: as §2
[12] = tested on: MCF7; test: Growth inhibition of human MCF7 cells after 48 hrs by sulforhodamine B assay; type: functional; conditions: MCF7, 48 h; method in brief: as §2
[13] = tested on: OVCAR-4; test: Growth inhibition of human OVCAR4 cells assessed as cell growth at 10 uM after 48 hrs by sulforhodamine B assay; type: functional; conditions: OVCAR-4, 48 h, read-out: Activity
[14] = Growth inhibition of human NCI-ADR-RES cells assessed as cell growth at 10 uM after 48 hrs by sulforhodamine B assay; type: functional; conditions: read-out: Activity
[15] = tested on: TK-10; test: Growth inhibition of human TK10 cells assessed as cell growth at 10 uM after 48 hrs by sulforhodamine B assay; type: functional; conditions: TK-10, 48 h, read-out: Activity
Method in brief: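 Single-dose NCI screen. Tumor lines were cultured in medium with 5% fetal calf serum and 2 mM L-glutamine, preincubated 24 h, then given compound in DMSO. After 48 h continuous exposure, cell growth was estimated by sulforhodamine B protein assay.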

[16] = tested on: MOLT-4; test: Growth inhibition of human MOLT4 cells after 48 hrs by sulforhodamine B assay; type: functional; conditions: MOLT-4, 48 h; method in brief: as §1
[17] = tested on: SNB-75; test: Growth inhibition of human SNB75 cells assessed as cell growth at 10 uM after 48 hrs by sulforhodamine B assay; type: functional; conditions: SNB-75, 48 h, read-out: Activity
[18] = tested on: TK-10; test: Growth inhibition of human TK10 cells after 48 hrs by sulforhodamine B assay; type: functional; conditions: TK-10, 48 h
Method in brief: (§3)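 NCI 60-line panel. Cells were grown in medium with 5% fetal calf serum and 2 mM L-glutamine and preincubated 24 h in plates. Compound in DMSO was added at 10^-4 to 10^-8 M (five 10-fold levels), with continuous exposure for 48 h. Growth was read by SRB protein staining. GI50 is the concentration giving 50% reduction in net protein increase versus control cells.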

[19] = tested on: SK-MEL-28; test: Growth inhibition of human SK-MEL-28 cells assessed as cell growth at 10 uM after 48 hrs by sulforhodamine B assay; type: functional; conditions: SK-MEL-28, 48 h, read-out: Activity
[20] = tested on: SW-620; test: Growth inhibition of human SW620 cells after 48 hrs by sulforhodamine B assay; type: functional; conditions: SW-620, 48 h; method in brief: as §3
[21] = tested on: A498; test: Growth inhibition of human A498 cells after 48 hrs by sulforhodamine B assay; type: functional; conditions: A498, 48 h; method in brief: as §2
[22] = tested on: RXF 393; test: Growth inhibition of human RXF393 cells assessed as cell growth at 10 uM after 48 hrs by sulforhodamine B assay; type: functional; conditions: RXF 393, 48 h, read-out: Activity
[23] = tested on: SR; test: Growth inhibition of human SR cells after 48 hrs by sulforhodamine B assay; type: functional; method in brief: as §1
[24] = tested on: SNB-19; test: Growth inhibition of human SNB19 cells after 48 hrs by sulforhodamine B assay; type: functional; conditions: SNB-19, 48 h; method in brief: as §1
[25] = tested on: Rattus norvegicus; test: Antiinflammatory activity in Wistar rat assessed as inhibition of carrageenan-induced paw edema at 0.05 mmol/kg, po administered 30 mins prior challenge measured after 5 hrs; type: functional
Method in brief: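 Wistar rats of either sex, 150–175 g, fasted 16 h, 6 per group. Dosed orally at 0.05 mmol/kg, suspended in 1% CMC in water (10 ml/kg). 30 min later, 0.1 ml of 1% carrageenan in saline injected subplantar into the left hind paw. Paw volume read by plethysmometer at 0, 3 and 5 h. % inhibition = (1 − Vt/Vc) × 100 against the vehicle group.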

[26] = read-out: LC50 (the source's name)

In the case of `Cc1ccc(C2=NN(c3ccc(S(C)(=O)=O)cc3)C(=O)CC2)cc1`, the GI50 [1] is reported as 630 nM, the LC50 (50% lethal concentration) [1] is reported as > 100000 nM and the TGI [1] is reported as 6800 nM. The GI50 [2] was 380 nM, the TGI [2] was > 100000 nM and the CC50 [2, 26] was > 100000 nM. For the same compound, the growth at 10 µM [3] was -12%, the growth at 10 µM [4] was 59.2% and the GI50 [5] was 1160 nM. For the same compound, the IC50 [5] was > 100000 nM, the TGI [5] was > 100000 nM and the GI50 [6] was 1020 nM. The TGI [6] was 17400 nM, the CC50 [6, 26] was > 100000 nM and the GI50 [7] was 410 nM. The LC50 [7] was > 100000 nM, the TGI [7] was > 100000 nM and the GI50 [8] was 4020 nM. For the same compound, the LC50 (concentration killing 50% of starting cells) [8] was > 100000 nM, the TGI [8] was > 100000 nM and the growth at 10 µM [9] was 19.9%. The GI50 [10] was 370 nM, the TGI [10] was > 100000 nM and the CC50 [10, 26] was > 100000 nM. The GI50 [11] was 420 nM, the TGI [11] was 8300 nM and the CC50 [11, 26] was > 100000 nM. For the same compound, the GI50 [12] was 1380 nM, the LC50 (concentration killing 50% of cells) [12] was > 100000 nM and the TGI [12] was > 100000 nM. For the same compound, the growth at 10 µM [13] was 60.8%, the growth at 10 µM [14] was 6.72% and the growth at 10 µM [15] was 67%. For the same compound, the GI50 [16] was 860 nM, the LC50 [16] was > 100000 nM and the TGI [16] was > 100000 nM. For the same compound, the growth at 10 µM [17] was 8.1%, the GI50 [18] was 7690 nM and the TGI [18] was > 100000 nM. For the same compound, the CC50 [18, 26] was > 100000 nM, the growth at 10 µM [19] was 51.4% and the GI50 [20] was 340 nM. The TGI [20] was > 100000 nM, the CC50 [20, 26] was > 100000 nM and the GI50 [21] was 140 nM. The TGI [21] was 1600 nM, the CC50 [21, 26] was > 100000 nM and the growth at 10 µM [22] was 15.4%. For the same compound, the GI50 [23] was 290 nM, the LC50 [23] was > 100000 nM and the TGI [23] was > 100000 nM. For the same compound, the GI50 [24] was 1250 nM, the TGI [24] was > 100000 nM and the CC50 [24, 26] was > 100000 nM. For the same compound, the inhibition in vivo at 50 µmol/kg [25] was 60.5%.
Compound `O=c1[nH]cc(F)c(=O)[nH]1` [FLUOROURACIL] has a GI50 [1] of 2610 nM, a GI50 [2] of 50 nM and a GI50 [5] of 9790 nM. The GI50 [6] was 60 nM, the GI50 [7] was 460 nM and the GI50 [8] was 290 nM. For the same compound, the GI50 [10] was 3580 nM, the GI50 [11] was 77900 nM and the GI50 [12] was 70 nM. It also gave a GI50 [16] of 350 nM, a GI50 [18] of 1120 nM and a GI50 [20] of 920 nM. For the same compound, the GI50 [21] was 350 nM, the GI50 [23] was 20 nM and the GI50 [24] was 3810 nM.
